From ChEMBL document CHEMBL4715734, “Discovery of the Potent and Selective M1 PAM-Agonist N-[(3R,4S)-3-Hydroxytetrahydro-2H-pyran-4-yl]-5-methyl-4-[4-(1,3-thiazol-4-yl)benzyl]pyridine-2-carboxamide (PF-06767832): Evaluation of Efficacy and Cholinergic Side Effects” (J Med Chem, 2016)
Substitutions are numbered along the chain they refer to.

What was measured:
[1] = Unbound brain concentration in amphetamine-induced C57BL/6J mouse model of hyperlocomotion at 1 mg/kg, sc measured after 1 hr; format: ADME, organism-based; conditions: in vivo
How it was run: (§1)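 Satellite PK animals from the mouse aLMA study, N=2/dose. Dosed subcutaneously with a solution in 5/15/80 DMSO/Solutol/water. Plasma and brain were sampled at T = 1 h.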

[2] = Unbound plasma concentration in amphetamine-induced C57BL/6J mouse model of hyperlocomotion at 0.32 mg/kg, sc measured after 1 hr; format: ADME, organism-based; conditions: in vivo; how it was run: as §1
[3] = target: T1, Muscarinic acetylcholine receptor M1 (Rattus norvegicus) (UniProt P08482); experiment: Agonist activity at muscarinic M1 receptor in Sprague-Dawley rat hippocampal slice assessed as increase in CA1 spiked rates by electrophysiological analysis; conditions: filed as agonist
T1 sequence (whole entry): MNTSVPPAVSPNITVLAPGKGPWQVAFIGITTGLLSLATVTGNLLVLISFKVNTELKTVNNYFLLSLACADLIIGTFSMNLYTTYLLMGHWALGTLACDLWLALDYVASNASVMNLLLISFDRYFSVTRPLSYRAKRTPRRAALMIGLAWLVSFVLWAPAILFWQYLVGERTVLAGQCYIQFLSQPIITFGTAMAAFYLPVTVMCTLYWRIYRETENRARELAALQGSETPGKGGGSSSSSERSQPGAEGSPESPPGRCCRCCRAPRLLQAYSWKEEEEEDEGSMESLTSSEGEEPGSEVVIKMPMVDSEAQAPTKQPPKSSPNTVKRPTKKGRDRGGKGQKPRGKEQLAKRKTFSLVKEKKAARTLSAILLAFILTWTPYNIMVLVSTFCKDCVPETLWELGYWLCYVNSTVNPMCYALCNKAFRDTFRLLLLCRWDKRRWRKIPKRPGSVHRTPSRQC

[4] = Ratio of fAUC in rat brain to plasma; format: ADME, cell-free; conditions: brain and plasma, read-out: Ratio AUC
[5] = Ratio of AUC in dog brain to fAUC in dog plasma; format: ADME, cell-free, Canis lupus familiaris; conditions: in vivo
[6] = Permeability of compound in MDCKII-LE cells; format: ADME, cell-based, Canis lupus familiaris; conditions: dog, MDCK; read-out: permeability
[7] = Toxicity in male Beagle dog assessed as increase in maximum systolic left ventricular pressure at 1 mg/kg, po observed upto 9 hrs post last dose by telemetry; format: organism-based, Canis lupus familiaris; conditions: in vivo
How it was run: (§2)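 Crossover telemetry study in dogs at three oral doses (0.3, 1 and 3 mg/kg), N=4. Endpoints were blood pressure, maximum systolic left ventricular pressure, LV +dP/dt max, activity, heart rate, and RR, QT and QTc intervals, followed up to 9 h post dose.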

[8] = Fraction unbound in C57BL/6 mouse plasma; format: ADME, cell-free
[9] = Toxicity in dog assessed as induction of loose stool at 3 mg/kg, po using spray-dried dispersion formulation; format: organism-based, Canis lupus familiaris; conditions: in vivo
[10] = target: T2, Muscarinic acetylcholine receptor M1 (Homo sapiens, UniProt P11229); experiment: Positive allosteric modulation of muscarinic M1 receptor (unknown origin) assessed as increase in Ach-induced recruitment of beta-arrestin by Path Hunter assay; format: cell-based, CHO
T2 sequence (P11229 whole entry): T1 sequence (whole entry) with V5A, S254T, S309P, K320R, G337A, V413I

[11] = Toxicity in male Beagle dog assessed as change in CV end points at 0.3 mg/kg, po by telemetry; format: organism-based, Canis lupus familiaris; conditions: in vivo; how it was run: as §2
[12] = Unbound brain concentration in CD-1 mouse at 3.2 mg/kg, sc measured after 2 hrs by LC-MS/MS analysis; format: ADME, organism-based; conditions: in vivo
[13] = Toxicity in dog assessed as salivation at 45 mg/kg, po using spray-dried dispersion formulation measured after 45 mins; format: organism-based, Canis lupus familiaris; conditions: in vivo, 0.75 h
[14] = fAUC (0 to 24 hrs) in dog at 5 mg/kg, po using spray-dried dispersion formulation; format: ADME, organism-based, Canis lupus familiaris; conditions: in vivo
[15] = Unbound plasma concentration in amphetamine-induced C57BL/6J mouse model of hyperlocomotion at 1 mg/kg, sc measured after 1 hr; format: ADME, organism-based; conditions: in vivo; how it was run: as §1
[16] = target: T3, Muscarinic acetylcholine receptor M1 (Homo sapiens) (UniProt P11229); experiment: Positive allosteric modulation of human muscarinic M1 receptor expressed in CHO cells assessed as increase in ACh-induced displacement of [3H]-NMS from M1 receptor at 10 uM by scintillation counting method relative to Ach alone; format: cell-based; conditions: filed as positive allosteric modulator
T3 sequence (whole entry): T1 sequence (whole entry) with V5A, S254T, S309P, K320R, G337A, V413I

[17] = Toxicity in rat at 3 mg/kg, po administered for 14 days; format: organism-based; conditions: in vivo, 336 h, time 14 day
How it was run: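 Two-week repeat-dose toxicity study in rats. Oral dosing in 0.5% methylcellulose at 3, 10, 30 (males)/15 (females) mg/kg, N=4/sex/dose. Food intake, body weight gain and histopathology were assessed.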

[18] = target: Dual 3',5'-cyclic-AMP and -GMP phosphodiesterase 11A (Homo sapiens, UniProt Q9HCR9); experiment: Inhibition of PDE11A4 (unknown origin)
Chain of Dual 3',5'-cyclic-AMP and -GMP phosphodiesterase 11A (Q9HCR9 whole entry): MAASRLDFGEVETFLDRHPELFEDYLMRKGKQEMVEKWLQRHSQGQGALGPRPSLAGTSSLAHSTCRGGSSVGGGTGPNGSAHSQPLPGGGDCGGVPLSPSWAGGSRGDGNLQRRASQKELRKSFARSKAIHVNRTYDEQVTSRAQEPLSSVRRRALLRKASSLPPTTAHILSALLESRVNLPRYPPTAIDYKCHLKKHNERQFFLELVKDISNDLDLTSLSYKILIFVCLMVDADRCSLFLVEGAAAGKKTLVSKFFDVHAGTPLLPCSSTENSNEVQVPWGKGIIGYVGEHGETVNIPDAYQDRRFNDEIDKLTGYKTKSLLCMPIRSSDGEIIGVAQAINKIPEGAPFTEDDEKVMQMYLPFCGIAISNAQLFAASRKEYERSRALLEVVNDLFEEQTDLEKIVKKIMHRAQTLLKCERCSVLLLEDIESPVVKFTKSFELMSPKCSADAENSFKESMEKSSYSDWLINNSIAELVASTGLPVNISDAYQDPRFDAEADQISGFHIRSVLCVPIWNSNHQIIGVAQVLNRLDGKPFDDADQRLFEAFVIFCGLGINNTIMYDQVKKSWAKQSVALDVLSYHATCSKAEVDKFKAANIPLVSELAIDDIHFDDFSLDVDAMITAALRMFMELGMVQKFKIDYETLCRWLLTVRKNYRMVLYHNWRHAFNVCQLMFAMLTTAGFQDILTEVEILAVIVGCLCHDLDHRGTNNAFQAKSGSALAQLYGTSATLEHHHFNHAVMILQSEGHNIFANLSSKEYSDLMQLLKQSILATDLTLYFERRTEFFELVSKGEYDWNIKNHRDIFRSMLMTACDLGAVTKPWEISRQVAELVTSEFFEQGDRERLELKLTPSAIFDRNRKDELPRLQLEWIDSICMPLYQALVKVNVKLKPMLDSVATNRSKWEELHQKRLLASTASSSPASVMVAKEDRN

[19] = Ratio of AUC monkey brain to fAUC in monkey plasma; format: ADME, cell-free, Macaca mulatta; conditions: rhesus monkey, in vivo
[20] = fCmax in dog at 5 mg/kg, po using spray-dried dispersion formulation; format: ADME, organism-based, Canis lupus familiaris; conditions: in vivo
[21] = Oral bioavailability in dog at 0.5 mg/kg; format: ADME, organism-based, Canis lupus familiaris; conditions: in vivo

Drug uptake(free) [1]: 18.5 nM
Cp(f) [2]: 23.4 nM
Activity [3]: Dose-dependent effect
Kp uu [4]: 0.34
Ratio AUC [5]: 0.6
Papp [6]: 22 ×10⁻⁶ cm/s
Fu [8]: 2.9%
EC50 [10]: 365 nM
Drug uptake(free) [12]: 52.8 nM
fAUC [14]: 5.861 µM·h
Cp(f) [15]: 76.1 nM
fold change (FC) [16]: 339
IC50 [18]: 4940 nM
Ratio AUC [19]: 0.41
fCmax [20]: 659 nM
bioavailability [21]: 43%
Structure (SMILES): Cc1cnc(C(=O)N[C@H]2CCOC[C@@H]2O)cc1Cc1ccc(-c2cscn2)cc1
Activity [7]: 8 mmHg
Activity [9]: Toxic
Activity [11]: Non-Toxic
Activity [13]: Toxic
Activity [17]: Non-Toxic
